Measurements reported in ChEMBL document CHEMBL3085624, “Design, synthesis, and biological evaluation of novel investigational nonapeptide KISS1R agonists with testosterone-suppressive activity” (J Med Chem, 2013).
Non-standard residues stand in square brackets, D forms with d. Residues, ends and D or L forms follow the SMILES beside them. 2Nal = N[C@@H](Cc1ccc2ccccc2c1)C(=O)O; Arg(Me) = CNC(=N)NCCC[C@H](N)C(=O)O; azaGly = NNC(=O)O

Experiments:
KiSS-1 receptor [1] = target: T1, KiSS-1 receptor (Homo sapiens, UniProt Q969F8); assay: Binding affinity to human KISS1R expressed in CHO cell membranes
T1 sequence (Q969F8 whole entry): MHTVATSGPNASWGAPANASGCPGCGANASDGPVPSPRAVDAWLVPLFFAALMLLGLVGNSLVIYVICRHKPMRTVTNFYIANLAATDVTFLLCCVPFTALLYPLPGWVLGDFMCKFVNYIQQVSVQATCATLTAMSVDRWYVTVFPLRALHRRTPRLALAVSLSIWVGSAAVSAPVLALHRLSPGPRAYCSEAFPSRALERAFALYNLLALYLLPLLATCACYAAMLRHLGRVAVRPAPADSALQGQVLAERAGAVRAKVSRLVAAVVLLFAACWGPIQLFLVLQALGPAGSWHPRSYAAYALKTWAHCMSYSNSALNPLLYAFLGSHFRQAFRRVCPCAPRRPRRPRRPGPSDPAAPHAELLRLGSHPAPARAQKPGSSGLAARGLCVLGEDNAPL

KiSS-1 receptor [2] = target: KiSS-1 receptor (Rattus norvegicus, UniProt Q924U1); assay: Binding affinity to rat KISS1R
Chain of KiSS-1 receptor (Rattus norvegicus, UniProt Q924U1) (Q924U1 whole entry): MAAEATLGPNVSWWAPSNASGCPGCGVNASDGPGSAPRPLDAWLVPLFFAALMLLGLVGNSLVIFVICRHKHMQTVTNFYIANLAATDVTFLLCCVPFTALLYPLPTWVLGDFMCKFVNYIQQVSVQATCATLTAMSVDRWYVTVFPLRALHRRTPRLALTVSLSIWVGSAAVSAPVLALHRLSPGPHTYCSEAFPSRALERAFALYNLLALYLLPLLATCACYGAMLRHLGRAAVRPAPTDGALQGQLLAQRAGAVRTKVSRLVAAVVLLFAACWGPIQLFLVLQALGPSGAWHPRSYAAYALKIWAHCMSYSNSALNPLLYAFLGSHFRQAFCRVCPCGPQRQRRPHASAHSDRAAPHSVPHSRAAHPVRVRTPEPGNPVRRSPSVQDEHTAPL

KiSS-1 receptor [3] = target: T1, KiSS-1 receptor; assay: Agonist activity at recombinant human KISS1R expressed in CHO cells assessed as intracellular calcium mobilization incubated for 30 mins at 37 degC and 30 mins at room temperature by Fluo-4 NW staining-based FLIPR assay relative to Metastin (45 to 54); assay type: functional, cell-based
How it was run: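 CHO cells stably expressing human KISS1R seeded at 15,000 cells/well, cultured 24 h, then loaded with Fluo-4 Direct in HBSS with 4 mM probenecid and 0.1% BSA (30 min 37 °C, 30 min room temperature). Compounds from 10 µM DMSO stocks diluted in sample buffer and added. Fluorescence read for 2 min at 2 s intervals. Peak counts give agonist activity. EC50 expressed as ratio to metastin(45-54).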

Compound | Ki (KiSS-1 receptor [2]) | Ki (KiSS-1 receptor [1]) | fold change (FC) (KiSS-1 receptor [3]) | also measured
CNC(N)=NCCC[C@H](NC(=O)[C@H](CC(C)C)NC(=O)CNC(=O)[C@H](Cc1ccccc1)NC(=O)[C@H](CO)NC(=O)[C@H](CC(N)=O)NC(=O)[C@H](Cc1c[nH]c2ccccc12)NC(=O)[C@H](CC(N)=O)NC(=O)[C@H](N)Cc1ccc(O)cc1)C(=O)N[C@@H](Cc1ccccc1)C(N)=O |  |  |  | Ki (KiSS-1 receptor [1]; cho): 0.046 nM
CNC(N)=NCCC[C@H](NC(=O)[C@H](CC(C)C)NC(=O)NNC(=O)[C@H](Cc1ccccc1)NC(=O)[C@H](CO)NC(=O)[C@H](CC(N)=O)NC(=O)[C@H](Cc1ccncc1)NC(=O)[C@H](CC(N)=O)NC(=O)[C@H](N)Cc1ccc(O)cc1)C(=O)N[C@@H](Cc1ccccc1)C(N)=O | 0.12 nM | 0.12 nM |  | 
CNC(N)=NCCC[C@H](NC(=O)[C@H](CC(C)C)NC(=O)NNC(=O)[C@H](Cc1ccccc1)NC(=O)[C@H](CO)NC(=O)[C@H](CC(N)=O)NC(=O)[C@@H](Cc1c[nH]c2ccccc12)NC(=O)[C@H](CC(N)=O)NC(=O)[C@H](N)Cc1ccc(O)cc1)C(=O)N[C@@H](Cc1ccccc1)C(N)=O |  | 0.078 nM |  | 
CNC(N)=NCCC[C@H](NC(=O)[C@H](CC(C)C)NC(=O)NNC(=O)[C@H](Cc1ccccc1)NC(=O)[C@H](CO)NC(=O)[C@H](CC(N)=O)NC(=O)[C@@H](Cc1ccncc1)NC(=O)[C@H](CC(N)=O)NC(=O)[C@H](N)Cc1ccc(O)cc1)C(=O)N[C@@H](Cc1ccccc1)C(N)=O | 0.12 nM | 0.12 nM |  | 
CNC(N)=NCCC[C@H](NC(=O)[C@H](CC(C)C)NC(=O)NNC(=O)[C@H](Cc1ccccc1)NC(=O)[C@H](CO)NC(=O)[C@H](CC(N)=O)NC(=O)[C@H](Cc1ccncc1)NC(=O)[C@@H](CC(N)=O)NC(=O)[C@@H](N)Cc1ccc(O)cc1)C(=O)N[C@@H](Cc1ccccc1)C(N)=O | 0.16 nM | 0.21 nM |  | 
CNC(N)=NCCC[C@H](NC(=O)[C@H](CC(C)C)NC(=O)NNC(=O)[C@H](Cc1ccccc1)NC(=O)[C@H](CO)NC(=O)[C@H](CC(N)=O)NC(=O)[C@H](Cc1ccccc1)NC(=O)[C@H](N)Cc1ccc(O)cc1)C(=O)N[C@@H](Cc1ccccc1)C(N)=O | 0.15 nM | 0.086 nM |  | 
CNC(N)=NCCC[C@H](NC(=O)[C@H](CC(C)C)NC(=O)NNC(=O)[C@H](Cc1ccccc1)NC(=O)[C@H](CO)NC(=O)[C@H](CC(N)=O)NC(=O)[C@H](Cc1ccccc1)NC(=O)[C@H](N)Cc1cccnc1)C(=O)N[C@@H](Cc1ccccc1)C(N)=O | 0.28 nM | 0.2 nM |  | 
CNC(N)=NCCC[C@H](NC(=O)[C@H](CC(C)C)NC(=O)NNC(=O)[C@H](Cc1ccccc1)NC(=O)[C@H](CO)NC(=O)[C@H](CC(N)=O)NC(=O)[C@H](Cc1c[nH]c2ccccc12)NC(=O)[C@H](N)Cc1cccnc1)C(=O)N[C@@H](Cc1ccccc1)C(N)=O | 0.13 nM | 0.11 nM |  | 
CC(C)C[C@H](NC(=O)NNC(=O)[C@H](Cc1ccccc1)NC(=O)[C@H](CO)NC(=O)[C@H](CC(N)=O)NC(=O)[C@H](Cc1c[nH]c2ccccc12)NC(=O)[C@H](CC(N)=O)NC(=O)[C@@H](N)Cc1ccc(O)cc1)C(=O)N[C@@H](CCCNC(=N)N)C(=O)N[C@@H](Cc1ccccc1)C(N)=O |  | 0.045 nM | 1.7 | 
CNC(=N)NCCC[C@H](NC(=O)[C@H](CC(C)C)NC(=O)NNC(=O)[C@H](Cc1ccccc1)NC(=O)[C@H](CO)NC(=O)[C@H](CC(N)=O)NC(=O)[C@H](Cc1c[nH]c2ccccc12)NC(=O)[C@@H](CC(N)=O)NC(=O)[C@H](N)Cc1ccc(O)cc1)C(=O)N[C@@H](Cc1ccccc1)C(N)=O |  | 0.062 nM | 2.6 | 
CNC(N)=NCCC[C@H](NC(=O)[C@H](CC(C)C)NC(=O)NNC(=O)[C@H](Cc1ccccc1)NC(=O)[C@H](CO)NC(=O)[C@H](CC(N)=O)NC(=O)[C@H](Cc1c[nH]c2ccccc12)NC(=O)[C@@H](CO)NC(=O)[C@H](N)Cc1ccc(O)cc1)C(=O)N[C@@H](Cc1ccccc1)C(N)=O | 0.093 nM | 0.086 nM |  | 
CNC(N)=NCCC[C@H](NC(=O)[C@H](CC(C)C)NC(=O)NNC(=O)[C@H](Cc1ccccc1)NC(=O)[C@H](CO)NC(=O)[C@H](CC(N)=O)NC(=O)[C@H](Cc1ccncc1)NC(=O)[C@@H](CC(N)=O)NC(=O)[C@H](N)Cc1ccc(O)cc1)C(=O)N[C@@H](Cc1ccccc1)C(N)=O | 0.095 nM | 0.11 nM |  | 
CNC(=N)NCCC[C@H](NC(=O)[C@H](CC(C)C)NC(=O)NNC(=O)[C@H](Cc1ccccc1)NC(=O)[C@H](CO)NC(=O)[C@H](CC(N)=O)NC(=O)[C@@H](Cc1c[nH]c2ccccc12)NC(=O)[C@@H](CC(N)=O)NC(=O)[C@H](N)Cc1ccc(O)cc1)C(=O)N[C@@H](Cc1ccccc1)C(N)=O |  |  | 8.6 | 
CNC(=N)NCCC[C@H](NC(=O)[C@H](CC(C)C)NC(=O)NNC(=O)[C@H](Cc1ccccc1)NC(=O)[C@H](CO)NC(=O)[C@H](CC(N)=O)NC(=O)[C@@H](Cc1c[nH]c2ccccc12)NC(=O)[C@H](CC(N)=O)NC(=O)[C@H](N)Cc1ccc(O)cc1)C(=O)N[C@@H](Cc1ccccc1)C(N)=O |  |  | 3.7 | 
CNC(=N)NCCC[C@H](NC(=O)[C@H](CC(C)C)NC(=O)NNC(=O)[C@H](Cc1ccccc1)NC(=O)[C@H](CO)NC(=O)[C@H](CC(N)=O)NC(=O)[C@@H](Cc1ccncc1)NC(=O)[C@H](CC(N)=O)NC(=O)[C@H](N)Cc1ccc(O)cc1)C(=O)N[C@@H](Cc1ccccc1)C(N)=O |  |  | 3.6 | 
CNC(=N)NCCC[C@H](NC(=O)[C@H](CC(C)C)NC(=O)NNC(=O)[C@H](Cc1ccccc1)NC(=O)[C@H](CO)NC(=O)[C@H](CC(N)=O)NC(=O)[C@@H](NC(=O)[C@@H](CC(N)=O)NC(=O)[C@H](N)Cc1ccc(O)cc1)[C@@H](C)O)C(=O)N[C@@H](Cc1ccccc1)C(N)=O |  |  | 7.3 | 
CNC(=N)NCCC[C@H](NC(=O)[C@H](CC(C)C)NC(=O)NNC(=O)[C@H](Cc1ccccc1)NC(=O)[C@H](CO)NC(=O)[C@H](CC(N)=O)NC(=O)[C@H](Cc1c[nH]c2ccccc12)NC(=O)[C@@H](CO)NC(=O)[C@H](N)Cc1ccc(O)cc1)C(=O)N[C@@H](Cc1ccccc1)C(N)=O |  |  | 3.7 | 
CNC(=N)NCCC[C@H](NC(=O)[C@H](CC(C)C)NC(=O)NNC(=O)[C@H](Cc1ccccc1)NC(=O)[C@H](CO)NC(=O)[C@H](CC(N)=O)NC(=O)[C@H](Cc1c[nH]c2ccccc12)NC(=O)[C@H](CC(N)=O)NC(=O)[C@H](N)Cc1ccc(O)cc1)C(=O)N[C@@H](Cc1ccccc1)C(N)=O |  |  | 2.8 | 
CNC(=N)NCCC[C@H](NC(=O)[C@H](CC(C)C)NC(=O)NNC(=O)[C@H](Cc1ccccc1)NC(=O)[C@H](CO)NC(=O)[C@H](CC(N)=O)NC(=O)[C@H](Cc1c[nH]c2ccccc12)NC(=O)[C@H](N)Cc1cccnc1)C(=O)N[C@@H](Cc1ccccc1)C(N)=O |  |  | 8.7 | 
CNC(=N)NCCC[C@H](NC(=O)[C@H](CC(C)C)NC(=O)NNC(=O)[C@H](Cc1ccccc1)NC(=O)[C@H](CO)NC(=O)[C@H](CC(N)=O)NC(=O)[C@H](Cc1ccccc1)NC(=O)[C@H](N)Cc1ccc(O)cc1)C(=O)N[C@@H](Cc1ccccc1)C(N)=O |  |  | 7.7 | 
CNC(=N)NCCC[C@H](NC(=O)[C@H](CC(C)C)NC(=O)NNC(=O)[C@H](Cc1ccccc1)NC(=O)[C@H](CO)NC(=O)[C@H](CC(N)=O)NC(=O)[C@H](Cc1ccccc1)NC(=O)[C@H](N)Cc1cccnc1)C(=O)N[C@@H](Cc1ccccc1)C(N)=O |  |  | 5.8 | 
CNC(=N)NCCC[C@H](NC(=O)[C@H](CC(C)C)NC(=O)NNC(=O)[C@H](Cc1ccccc1)NC(=O)[C@H](CO)NC(=O)[C@H](CC(N)=O)NC(=O)[C@H](Cc1ccncc1)NC(=O)[C@@H](CC(N)=O)NC(=O)[C@@H](N)Cc1ccc(O)cc1)C(=O)N[C@@H](Cc1ccccc1)C(N)=O |  |  | 2.7 | 
CNC(=N)NCCC[C@H](NC(=O)[C@H](CC(C)C)NC(=O)NNC(=O)[C@H](Cc1ccccc1)NC(=O)[C@H](CO)NC(=O)[C@H](CC(N)=O)NC(=O)[C@H](Cc1ccncc1)NC(=O)[C@@H](CC(N)=O)NC(=O)[C@H](N)Cc1ccc(O)cc1)C(=O)N[C@@H](Cc1ccccc1)C(N)=O |  |  | 1.7 | 
CNC(=N)NCCC[C@H](NC(=O)[C@H](CC(C)C)NC(=O)NNC(=O)[C@H](Cc1ccccc1)NC(=O)[C@H](CO)NC(=O)[C@H](CC(N)=O)NC(=O)[C@H](Cc1ccncc1)NC(=O)[C@H](CC(N)=O)NC(=O)[C@H](N)Cc1ccc(O)cc1)C(=O)N[C@@H](Cc1ccccc1)C(N)=O |  |  | 5 | 
CNC(N)=NCCC[C@H](NC(=O)[C@H](CC(C)C)NC(=O)NNC(=O)[C@H](Cc1ccccc1)NC(=O)[C@H](CO)NC(=O)[C@H](CC(N)=O)NC(=O)[C@H](CO)NC(=O)[C@H](N)Cc1ccc(O)cc1)C(=O)N[C@@H](Cc1ccccc1)C(N)=O (H-[dY]SNSF[azaGly]L[Arg(Me)]F-NH2) | 0.3 nM | 0.21 nM |  | 
CNC(=N)NCCC[C@H](NC(=O)[C@H](CC(C)C)NC(=O)NNC(=O)[C@H](Cc1ccccc1)NC(=O)[C@H](CO)NC(=O)[C@H](CC(N)=O)NC(=O)[C@H](CO)NC(=O)[C@H](N)Cc1ccc(O)cc1)C(=O)N[C@@H](Cc1ccccc1)C(N)=O (H-[dY]SNSF[azaGly]L[Arg(Me)]F-NH2) |  |  | 61 | 
CNC(=N)NCCC[C@H](NC(=O)[C@H](CC(C)C)NC(=O)NNC(=O)[C@H](Cc1ccccc1)NC(=O)[C@H](CO)NC(=O)[C@H](CC(N)=O)NC(=O)[C@H](Cc1ccc2ccccc2c1)NC(=O)[C@H](N)Cc1ccc(O)cc1)C(=O)N[C@@H](Cc1ccccc1)C(N)=O (H-[dY][2Nal]NSF[azaGly]L[Arg(Me)]F-NH2) |  |  | 6.4 | 
CNC(=N)NCCC[C@H](NC(=O)[C@H](CC(C)C)NC(=O)NNC(=O)[C@H](Cc1ccccc1)NC(=O)[C@H](CO)NC(=O)[C@H](CC(N)=O)NC(=O)[C@H](Cc1ccccc1)NC(=O)[C@@H](CC(N)=O)NC(=O)[C@H](N)Cc1ccc(O)cc1)C(=O)N[C@@H](Cc1ccccc1)C(N)=O (H-[dY][dN]FNSF[azaGly]L[Arg(Me)]F-NH2) |  |  | 1.5 | 
CC(C)C[C@H](NC(=O)CNC(=O)[C@H](Cc1ccccc1)NC(=O)[C@H](CO)NC(=O)[C@H](CC(N)=O)NC(=O)[C@H](Cc1c[nH]c2ccccc12)NC(=O)[C@H](CC(N)=O)NC(=O)[C@@H](N)Cc1ccc(O)cc1)C(=O)N[C@@H](CCCNC(=N)N)C(=O)N[C@@H](Cc1ccccc1)C(N)=O [KISSPEPTIN-10] |  | 0.039 nM |  | 
